The values that follow come from publication PMC4029328 (Biomedical chromatography : BMC, 2013).

Where two headings read alike, the source gives them in different places.

In general, Cmax refers to the highest concentration seen after dosing. By MRT is commonly meant a mean duration of stay, worked out from the concentration-time curve. The Vd is a proportionality between amount in the body and measured concentration, not a real space. High values mean wide distribution into tissue, low ones little distribution into tissue.

The nature of series [1]: Intravenous pharmacokinetic study in rats. It is filed as in vivo. The note with it: 4 mg/kg IV bolus, male Sprague Dawley rats, n=6, mean ± SD. The procedure, abridged:
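Male rats 240-250 g, housed 48 h, fasted 12 h predose and 4 h postdose, water free. Dosed via jugular vein cannula, 30 s bolus in 10% PEG 400 in water, prepared same day. Chloroform liquid-liquid extraction with tryptoline internal standard. Noncompartmental analysis.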

A short description of series [2]: Stability of 7-OHMG in rat plasma QC samples. It counts as in vitro ADME. The conditions noted are these: for Concentration measured: n=6.
The test system of series [3] is opioid receptors. The conditions noted are these: in vitro assays; ref Horie et al., 2005; cited from earlier work.
For another series, the system named is μ-opioid receptors. The conditions noted are these: ref Matsumoto et al., 2004, 2006; cited from earlier work.
For series [4] the following is noted: at equi-antinociceptive doses; ref Matsumoto et al., 2006; cited from earlier work.
Another series deals with mice. The note with it: ref Matsumoto et al., 2005, cited from earlier work.
Series [5] has as its system opioid receptors. The note with it: pharmacological experiments; ref Watanabe et al., 1997; cited from earlier work.
The mark [6] stands for this setting: rat plasma, long term 30 days at -20 °C, spiked 20 ng/mL.
Where [7] appears, read: rat plasma, long term 30 days at -20 °C, spiked 600 ng/mL.
Setting [8] is: rat plasma, long term 30 days at -20 °C, spiked 3200 ng/mL.
Setting [9] is: rat plasma, short term 12 hr at 25 °C, spiked 20 ng/mL.
Where [10] appears, read: rat plasma, short term 12 hr at 25 °C, spiked 600 ng/mL.
The mark [11] stands for this setting: rat plasma, short term 12 hr at 25 °C, spiked 3200 ng/mL.
Setting [12] is: rat plasma, three freeze thaw cycles, spiked 20 ng/mL.
Where [13] appears, read: rat plasma, three freeze thaw cycles, spiked 600 ng/mL.
[14] abbreviates: rat plasma, three freeze thaw cycles, spiked 3200 ng/mL.
[15] abbreviates: reconstituted plasma extract, auto sampler 12 hr at 25 °C, spiked 20 ng/mL.
[16] abbreviates: reconstituted plasma extract, auto sampler 12 hr at 25 °C, spiked 600 ng/mL.

With `CC[C@@H]1CN2CC[C@@]3(O)C(=Nc4cccc(OC)c43)[C@@H]2C[C@@H]1/C(=C\OC)C(=O)OC` [7-OHMG, 7-hydroxymitragynine], in series [1], the “AUC0→∞” value was 98.3 ± 32.1 µg·min/mL. The molecule further came in with a CL in series [1] of 44.2 ± 14.8 mL/min/kg. The same molecule registered a Cmax in series [1] of 3000 ± 300 ng/mL. Also, the MRT in series [1] was 70.9 ± 10.0 min. Further, the T1/2 in series [1] turned out to be 22.9 ± 3.6 min. This molecule also gave a Vd in series [1] of 1.5958 ± 0.5863 L/kg. Further, the “Short-term stability in plasma” value in series [2] (12 h at room temperature) is “stable”. In series [2] (12 h in auto-sampler at 25 °C), the “Auto-sampler stability of reconstituted samples” value is “stable”. Also, the “Long-term stability in plasma” value in series [2] (30 days at -20 °C) is “stable”. Also, the “Accuracy (measured vs spiked concentration)” value in series [2] (setting [6]) is listed as 98%; in series [2] (setting [7]), 101.7%; in series [2] (setting [8]) it was 95.6%; in series [2] (setting [9]), 101.5%; in series [2] (setting [10]), 108.8%; in series [2] (setting [11]), 102.8%. The “Accuracy (measured vs spiked concentration)” value in series [2] (setting [12]) came out at 102%; in series [2] (setting [13]), 105.2%; in series [2] (setting [14]), 103.5%; in series [2] (setting [15]) it was 95.5%; in series [2] (setting [16]) it was 94.7%; in series [2] (reconstituted plasma extract, auto sampler 12 hr at 25 °C, spiked 3200 ng/mL) it was 99.8%. For the same molecule, the Concentration measured in series [2] (setting [6]) is on record as 19.6 ± 0.8 ng/mL; in series [2] (setting [7]) it was 610.4 ± 28.8 ng/mL; in series [2] (setting [8]), 3058.2 ± 320.4 ng/mL; in series [2] (setting [9]) it was 20.3 ± 1.3 ng/mL; in series [2] (setting [10]), 652.7 ± 17.8 ng/mL; in series [2] (setting [11]) it was 3289.4 ± 197.2 ng/mL. The Concentration measured was determined as 20.4 ± 0.3 ng/mL in series [2] (setting [12]); 631.3 ± 40.2 ng/mL in series [2] (setting [13]); 3312.5 ± 163.5 ng/mL in series [2] (setting [14]); 19.1 ± 0.7 ng/mL in series [2] (setting [15]); 568.3 ± 43.9 ng/mL in series [2] (setting [16]). For the same molecule, the “Freeze-thaw stability in plasma” value in series [2] (three freeze-thaw cycles, stored at -20 °C and thawed to room temperature) is “stable”. For the same molecule, in the series on opioid receptors [3], the “Opioid agonistic effect among constituents of Mitragyna speciosa” value is given as “most potent effect”. The “Affinity for μ- versus δ- and κ-opioid receptors” value with μ-opioid receptors was “higher affinity for μ-opioid receptors relative to the δ- and κ- receptors”. The “Times less constipating than morphine” value in series [4] is listed as 4.9-6.4 times. The Place preference entry with mice (1 mg/kg dose) is reported as “slight place preference”; in the series on mice (2 mg/kg dose), “strong place preference”.

As for mitragynine, the “Effect on opioid receptors” value in the series on opioid receptors [5] is “agonistic effects on opioid receptors”.
